Reference: ChEMBL document CHEMBL1135232, “Synthesis and antiplatelet activity of gemfibrozil chiral analogues” (Bioorg Med Chem Lett, 2002)

What was measured:
Format in all cases: functional
Homo sapiens [1] = species: Homo sapiens; test: Compound was evaluated for the inhibitory activity against human platelet aggregation by COL/ADP cartridges at a concentration of 5 x 10 e-3 M; details: for inhibition at 5000 µM: Homo sapiens
How it was run: (§1)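 Human whole blood drawn by forearm venipuncture into 3.8% (0.129 M) buffered sodium citrate (1:9 anticoagulant:blood). Aliquots incubated with compound (in 0.1 N NaOH/water 1:10; final 1–5 mM) 37 °C, 30 min, then loaded into PFA-100 cartridge (collagen/epinephrine or collagen/ADP). Closure time read in seconds; % inhibition calculated against vehicle-treated control blood.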

Homo sapiens [2] = species: Homo sapiens; test: Compound was evaluated for the inhibitory activity against human platelet aggregation by COL/ADP cartridges at a concentration of 3 x 10 e-3 M; details: for inhibition at 3000 µM: Homo sapiens; how it was run: as §1
Homo sapiens [3] = species: Homo sapiens; test: Compound concentration that cause 50% inhibition of human platelet aggregation by COL/EPI cartridges; how it was run: as §1
Homo sapiens [4] = species: Homo sapiens; test: Compound was evaluated for the inhibitory activity against human platelet aggregation by COL/ADP cartridges at a concentration of 2 x 10 e-3 M; how it was run: as §1
Homo sapiens [5] = species: Homo sapiens; test: Compound was evaluated for the inhibitory activity against human platelet aggregation by COL/ADP cartridges at a concentration of 1 x 10 e-3 M; how it was run: as §1
Homo sapiens [6] = species: Homo sapiens; test: Compound was evaluated for the inhibitory activity against human platelet aggregation by COL/ADP cartridges at a concentration of 4 x 10 e-3 M; details: for inhibition at 4000 µM: Homo sapiens; how it was run: as §1

| SMILES | Inhibition (Homo sapiens [1]) | Inhibition (Homo sapiens [2]) | IC50 (Homo sapiens [3]; Homo sapiens) | inhibition at 2000 µM (Homo sapiens [4]) | inhibition at 1000 µM (Homo sapiens [5]) | Inhibition (Homo sapiens [6]) | inhibition at 5000 µM (Homo sapiens [1]) | inhibition at 3000 µM (Homo sapiens [2]) | inhibition at 4000 µM (Homo sapiens [6]) | IC50 (Homo sapiens [3]) |
| --- | --- | --- | --- | --- | --- | --- | --- | --- | --- | --- |
| Cc1ccc(C)c(OCCCC(C)C(=O)O)c1 (single isomer, unassigned; (+)) | 5.36% | 0.97% | 3090 µM | 0% | 0% | 0% |  |  |  |  |
| CC(=O)Oc1ccccc1C(=O)O [ASPIRIN] |  |  | 50 µM | 0% | 0% |  | 17.1% | 0% | 6.76% |  |
| CCC(CCCOc1cc(C)ccc1C)C(=O)O (stereo in doubt; 5b) | 2.57% | 3.3% | 2420 µM | 0% | 0% | 5.51% |  |  |  |  |
| Cc1ccc(C)c(OCCCC(C)(C)C(=O)O)c1 [GEMFIBROZIL] |  |  | 2670 µM | 2.5% | 0% |  | 100% | 17% | 100% |  |
| Cc1ccc(C)c(OCCCC(C)C(=O)O)c1 (stereo in doubt; 5a) | 24.39% | 0.49% |  |  |  | 4.39% |  |  |  | 2470 µM |
| CCC(CCCOc1cc(C)ccc1C)C(=O)O (single isomer, unassigned; (+)) | 100% | 0% |  |  |  | 0% |  |  |  | 4120 µM |
| Cc1ccc(C)c(OCCCC(C)C(=O)O)c1 (single isomer, unassigned; (-)) | 100% | 0% |  |  |  |  |  |  |  | 2610 µM |
